pIC50: −log10 of the molar value. Activity calls are given as the source filed them. The calls are words filed in the database; no cut-off is given here.
Tests used:
Assay type in all cases: cell-based
[1] = target: T1, 11-beta-hydroxysteroid dehydrogenase 1 (Homo sapiens, UniProt P28845); experiment: Inhibition of human 11beta-HSD1 expressed in HEK293 cells assessed as [1,2-3H]-cortisone reduction […] after 10 mins in presence of NADPH; conditions: for pIC50: read-out: IC50
How it was run: (§1)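 Cell-free 11β-HSD1 activity assay. Compounds were first screened at a single 20 µM concentration, and IC50 values were then determined for selected compounds. Values are mean ± SD from at least three independent experiments.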
Target sequence in this assay (P28845 whole entry): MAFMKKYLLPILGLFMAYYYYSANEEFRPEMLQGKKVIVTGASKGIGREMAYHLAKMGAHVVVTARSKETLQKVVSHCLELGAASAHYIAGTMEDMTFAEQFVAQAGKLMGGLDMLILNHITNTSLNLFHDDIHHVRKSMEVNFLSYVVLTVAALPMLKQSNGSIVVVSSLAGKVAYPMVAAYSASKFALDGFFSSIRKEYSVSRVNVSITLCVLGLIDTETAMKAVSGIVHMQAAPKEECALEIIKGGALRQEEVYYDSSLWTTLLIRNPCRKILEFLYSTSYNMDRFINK

[2] = target: T2, 11-beta-hydroxysteroid dehydrogenase type 2 (Homo sapiens) (UniProt P80365); experiment: Inhibition of human 11beta-HSD2 expressed in HEK293 cells assessed as [1,2,6,7-3H]-cortisol oxidation to [1,2-3H]-cortisone at 20 uM after 10 mins in presence of NAD+
T2 sequence (whole entry): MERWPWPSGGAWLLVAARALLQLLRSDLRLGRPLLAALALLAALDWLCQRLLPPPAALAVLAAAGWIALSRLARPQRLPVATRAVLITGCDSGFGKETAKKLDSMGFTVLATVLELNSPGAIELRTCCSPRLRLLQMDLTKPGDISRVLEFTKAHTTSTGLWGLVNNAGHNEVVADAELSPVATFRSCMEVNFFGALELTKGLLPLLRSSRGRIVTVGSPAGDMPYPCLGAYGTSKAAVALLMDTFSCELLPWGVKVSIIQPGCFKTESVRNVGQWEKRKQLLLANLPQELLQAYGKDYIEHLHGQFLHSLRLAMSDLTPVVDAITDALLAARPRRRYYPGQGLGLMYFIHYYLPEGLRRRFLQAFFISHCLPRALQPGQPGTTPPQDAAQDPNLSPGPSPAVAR

[3] = target: T1, 11-beta-hydroxysteroid dehydrogenase 1; experiment: Inhibition of human 11beta-HSD1 expressed in HEK293 cells assessed as [1,2-3H]-cortisone reduction […] measured as residual activity at 20 uM after 10 mins relative to control in presence of NADPH; how it was run: as §1
Target sequence in this assay (P28845 whole entry, looked up): as the sequence (P28845 whole entry) above

[4] = target: T1, 11-beta-hydroxysteroid dehydrogenase 1; experiment: Inhibition of human 11beta-HSD1 expressed in HEK293 cells assessed as [1,2-3H]-cortisone reduction […] measured as residual activity after 10 mins relative to control in presence of NADPH; how it was run: as §1
Target sequence in this assay (P28845 whole entry, looked up): as the sequence (P28845 whole entry) above

Structure (SMILES)	pIC50 [1]	inhibition [2]	Activity [3]	IC50 ([1]; hek293)	Activity [4]
COc1ccc(S(=O)(=O)N2CCN(c3nc4ccccc4n3C)CC2)cc1	5.38	inactive			
Cc1ccc(S(=O)(=O)N2CCN(c3nc4ccccc4[nH]3)CC2)cc1		inactive	50%		
CC(C)(C)c1ccc(S(=O)(=O)N2CCN(c3nc4ccccc4o3)CC2)cc1		inactive		ND(Insoluble)	18%
Cn1c(N2CCN(S(=O)(=O)c3ccc(C(=O)O)cc3)CC2)nc2ccccc21		inactive	90%		
COc1ccc(S(=O)(=O)N2CCN(c3nc4ccccc4n3C)CC2)cc1[N+](=O)[O-]	4.57	inactive			
Cn1c(N2CCN(S(=O)(=O)c3ccc(C(=O)NO)cc3)CC2)nc2ccccc21		inactive	90%		
Cn1c(N2CCN(S(=O)(=O)c3cccc(C(=O)O)c3)CC2)nc2ccccc21		inactive	75%		
Cc1ccc(C(=O)N2CCN(c3nc4ccccc4[nH]3)CC2)cc1		inactive	65%		
Cn1c(N2CCN(S(=O)(=O)c3ccccc3)CC2)nc2ccccc21	5.19	inactive			
Cc1ccc(S(=O)(=O)N2CCN(c3nc4ccccc4n3C)CC2)cc1	6.15	inactive			
Cn1c(N2CCN(S(=O)(=O)c3cccc(C(=O)NO)c3)CC2)nc2ccccc21		inactive	60%		
Cn1c(N2CCN(S(=O)(=O)c3ccc(C(C)(C)C)cc3)CC2)nc2ccccc21	5.32	inactive			
COc1ccc(S(=O)(=O)N2CCN(c3nc4ccccc4n3C)CC2)cc1OC	4.73	inactive			
Cc1ccc(S(=O)(=O)N2CCN(c3nc4ccccc4s3)CC2)cc1		inactive	89%		
